The term LC50 denotes the concentration lethal to half of the exposed cells or organisms.

What all share (type): functional, organism-based
Experiment [1] relates to Amphibalanus improvisus. Put plainly: Antifouling activity against Balanus improvisus […] assessed as inhibition of cyprid larval settlement at 0.1 to 10 uM after 3 to 4 days relative to control. An outline of the steps:
(§1)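 Competent Balanus improvisus cyprids (20 ± 2 per dish) in 10 mL filtered seawater (0.2 µm) containing test substance, dissolved first in milliQ water. Four replicate dishes per concentration, with filtered-seawater dishes as controls. Settled, living unsettled and dead cyprids were scored as percentages.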

In experiment [2] the test system is Amphibalanus improvisus. Briefly: Antifouling activity against Balanus improvisus […] assessed as inhibition of cyprid larval settlement. An outline of the steps:
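Competent B. improvisus cyprids (20 ± 2 per dish) were exposed in 10 mL filtered seawater (0.2 µm), with four replicates and filtered-seawater controls. Test substances were dissolved in milliQ water and diluted into seawater as three tenfold concentration steps. Settled, living-unsettled and dead cyprids were scored as percentages.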

The test system of experiment [3] is Amphibalanus improvisus. Briefly: Antifouling activity against Balanus improvisus […] assessed as inhibition of cyprid larval settlement at 1.9 uM after 3 to 4 days relative to control. An outline of the steps:
as §1

The source made the active and inactive calls. No cut-off for these calls is given here.

In the case of `N[C@@H](Cc1c[nH]c2ccccc12)C(=O)O`, the outcome with Amphibalanus improvisus [1] was inactive.

Take tributyltin-oxide: in the experiment on Amphibalanus improvisus [2], the LC50 was determined as 0.09 µg/mL.

Consider `N=C(N)NCCC[C@H](N)C(=O)O`, for which the result with Amphibalanus improvisus [1] was inactive.

On to `NC(Cc1c[nH]c2ccc(Br)cc12)C(=O)O` (racemic), for which the outcome with Amphibalanus improvisus [1] was inactive.

Turning to `N=C(N)NCCCC1NC(=O)C(Cc2c[nH]c3cc(Br)ccc23)NC1=O.O=C(O)C(F)(F)F` (stereo unspecified), the LC50 in the experiment on Amphibalanus improvisus [2] amounted to 4 µg/mL. For the same molecule, in the experiment on Amphibalanus improvisus [1], the result was Active.

On to `N=C(N)NCCC[C@@H]1NC(=O)/C(=C/c2c[nH]c3cc(Br)ccc23)NC1=O.O=C(O)C(F)(F)F`, for which the outcome in the experiment on Amphibalanus improvisus [3] and in the experiment on Amphibalanus improvisus [1] was Active. In the experiment with Amphibalanus improvisus [2], the LC50 is 0.4 µg/mL.

Regarding `NC(Cc1c[nH]c2cc(F)ccc12)C(=O)O` (racemic), the outcome in the experiment with Amphibalanus improvisus [1] was inactive.

On to `NC(Cc1c[nH]c2cc(Br)ccc12)C(=O)O` (racemic), for which the outcome in the experiment on Amphibalanus improvisus [1] was inactive.

Source of the values: ChEMBL document CHEMBL1146497, “Antifouling activity of brominated cyclopeptides from the marine sponge Geodia barretti” (J Nat Prod, 2004).
